# Screens: PubChem, several laboratories
# HCV core dimer: HCV core protein dimerization inhibition. 300,000 compounds, 0.33% hits. inhibition, % at 5 µM. TR-FRET GST/Flag-core106 dimerization, 1536-well;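 active = inhibition above the mean of all tested compounds plus 3 SD, set per screening campaign, cut at about 45% in these data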
#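 Assay system – GST-tagged and Flag-tagged HCV core protein residues 1-106 · Quantity – core106 proteins, GST 13.5 nM and Flag 17 nM · Benchmarks – unlabelled core106 and no-GST-core106 wells · Read-out basis – percent inhibition of core106 dimerization signal · Detection – time-resolved FRET, ex 340 nm, em 617 and 671 nm · Schedule – 4 h at 22.5 °C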
# NS3 helicase inh: HCV NS3 helicase inhibition; NS3 helicase DNA unwinding, Cy5 molecular beacon fluorescence; inhibition, % at 10.9 µM; 290,000 compounds, 0.56% hits;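 active = inhibition above the mean of all tested compounds plus 3 SD, set per campaign, cut at about 35% in these data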;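 also: 0% = DMSO wells and 100% = thioflavine S control wells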
#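 test system = hepatitis C virus NS3 helicase domain fragment enzyme | reagent = annealed dual-labelled DNA beacon duplex, ATP-started | times = 1 h at 25 °C | detection = Cy5 fluorescence, 0 and 60 min reads | read-out basis = percent inhibition from t60/t0 fluorescence ratio | control set = DMSO and thioflavine S | replication = one well per compound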
# A3G deaminase: blocks human APOBEC3G single-stranded DNA deamination; AID 493012; recombinant A3G, ssDNA deamination FAM/TAMRA fluorescence; inhibition, % at 20 µM; 330,000 compounds, 0.28% hits; Q9HC16;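 active = inhibition of at least 40% at 20 µM, with no more than 30% in the related APOBEC3A deaminase screen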;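 also: plate controls were DMSO wells with A3G for no effect and wells lacking A3G enzyme for full effect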
# ABHD5-PLIN5 inh: inhibitors of human ABHD5-perilipin-5 interaction | AID 602281 | Split G. princeps luciferase complementation, luminescence, 4 h | Q00G26+Q8WTS1 | 360,000 compounds, 0.78% hits | inhibition, % at 4 µM;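 active = inhibition above the mean inhibition across every tested compound plus 3 SD, cut at about 22% in these data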;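 also: 0% = DMSO only wells and the 100% control is not disclosed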
# PRMT1 inh: inhibitors of human PRMT1. Q99873. recombinant PRMT1, activity-based probe fluorescence polarization. inhibition, % at 2.79 µM. 370,000 compounds, 1.3% hits. AID 652257;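 active = inhibition above about 21% made by adding two undisclosed values, limit read from the data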
# A3A deaminase: blocks human APOBEC3A ssDNA deamination; P31941; recombinant A3A, FAM/TAMRA ssDNA deamination fluorescence; inhibition, % at 20 µM; 330,000 compounds, 0.41% hits;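 active = at least 40% inhibition at 20 µM here, with at most 30% in a related deaminase screen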;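 also: plate controls were A3A with DMSO for no effect and wells lacking A3A enzyme for full effect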
# Target sequence (P31941 whole entry, looked up): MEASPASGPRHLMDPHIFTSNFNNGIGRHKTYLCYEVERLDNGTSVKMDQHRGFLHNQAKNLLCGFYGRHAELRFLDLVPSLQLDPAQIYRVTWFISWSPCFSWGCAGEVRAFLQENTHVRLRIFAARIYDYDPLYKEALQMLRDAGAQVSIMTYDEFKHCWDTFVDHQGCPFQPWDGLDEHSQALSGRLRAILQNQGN
# APOBEC3G confirm: confirmation of human APOBEC3G DNA deaminase inhibitors | shares compounds with A3G deaminase | recombinant A3G ssDNA deaminase, UDG/FAM-TAMRA fluorescence | inhibition, % at 20 µM | 890 compounds, 72% hits;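 active = inhibition reaching a set limit in any replicate at 20 µM, the limit being 80% of the first screen's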
# UDG ctr A3G: E. coli UDG inhibition in APOBEC3G counter-screen. shares compounds with A3G deaminase. UDG counterscreen, FAM/TAMRA oligo fluorescence. inhibition, % at 20 µM. 710 tested, under 10 active;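 active = compounds giving 40% or more inhibition at 20 µM in any one of the three replicates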;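 also: plate controls were DMSO wells with UDG and oligo for no effect and DMSO wells lacking both for full effect; inhibitors lower the FAM signal released by uracil excision and alkaline cleavage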
# Target sequence (P12295 whole entry, looked up): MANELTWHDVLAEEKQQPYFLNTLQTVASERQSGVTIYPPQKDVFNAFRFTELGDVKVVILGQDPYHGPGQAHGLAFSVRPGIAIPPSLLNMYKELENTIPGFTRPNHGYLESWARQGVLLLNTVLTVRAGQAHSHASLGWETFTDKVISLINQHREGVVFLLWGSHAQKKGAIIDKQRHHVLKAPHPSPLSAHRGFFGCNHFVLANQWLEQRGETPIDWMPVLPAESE
# * marks the source's active call; other numbers are inactive results; nt = no result given. Sampled rows, rich in hits. Any-hit rate of the full collection: about 2.9%.
SMILES,HCV core dimer,NS3 helicase inh,A3G deaminase,ABHD5-PLIN5 inh,PRMT1 inh,A3A deaminase,APOBEC3G confirm,UDG ctr A3G
CCc1cc(/C(Cc2ccccn2)=N\Nc2ccccc2)c(O)cc1O,0,1,42*,-2,-1,-6,16,-2
c1ccc(CCc2nn3c(Cc4ccccc4)nnc3s2)cc1,7,-4,53*,1,9,2,59*,nt
Cc1cccc(OCCn2c(=S)[nH]c3ccccc32)c1,0,-13,62*,-11,18,8,46*,-1
CCOC(=O)c1c2c3c(cccc3n(C)c1=O)C(=O)c1ccccc1-2,13,-59,55*,12,3,-1,-1,-3
COc1cc(/C=C2/NC(=O)N(c3cccc(Cl)c3)C2=O)ccc1O,-23,-6,0,6,0,2,nt,nt
COc1ccccc1/C=C/C=N/NC(=O)c1cc(-c2ccco2)[nH]n1,44,26,64*,17,8,26,21*,-3
O=C(Nc1csc([N+](=O)[O-])c1)Nc1ccccc1Cl,-2,-5,-8,-3,-4,-4,nt,nt
CC(/C=C1\SC(=S)N(NC(=O)c2ccccc2C)C1=O)=C\c1ccccc1,24,10,-13,-1,-2,-5,nt,nt
COC(=O)[C@H](CC(C)C)NC(=O)c1cc2c(cn1)[nH]c1ccccc12,-2,6,58*,2,5,1,63*,nt
CCN(CC)CCNC(=O)CCCCn1c(=S)[nH]c2c([nH]c3ccc(OC)cc32)c1=O,-3,-28,69*,-3,1,-3,84*,8
O=C(NCc1ccncc1)[C@@H]1CCCN1C(=O)[C@H]1CCCN1C(=O)c1c(F)cccc1F,nt,nt,nt,1,1,nt,nt,nt
O=C(/C=C/Nc1ccccc1)c1ccccc1,1,1,-7,0,0,-4,nt,nt
Nc1c(C(=O)N2CCOCC2)sc(=S)n1-c1ccccc1,-6,-2,52*,-1,5,0,31*,-4
c1ccc(CCc2nn3c(C4COc5ccccc5O4)nnc3s2)cc1 (stereo not drawn),4,-9,48*,-6,3,2,31*,3
CC(=O)Nc1ccc(NC(=O)C(C)Sc2nc3ccccc3c(=O)n2CC2CCCO2)cc1 (stereo not drawn),4,nt,-10,-6,4,-2,nt,nt
Cc1ccc(-c2n[nH]c(=S)n2/N=C/C=C/c2ccccc2[N+](=O)[O-])cc1,8,0,2,-1,2,2,nt,nt
CCOc1cc(N2CCOCC2)c(OCC)cc1NC(=O)COC(=O)CCOc1cc(C)ccc1C,2,nt,-7,-3,-2,-5,nt,nt
Cc1cc(O)cc(=O)n1-c1cccc(C(F)(F)F)c1,nt,nt,nt,nt,6,nt,nt,nt
CC/C(=N/Nc1cccc(C)c1)c1cnnc(SC)n1,-17,1,46*,2,-1,3,19,nt
Cc1ccc(C)c(N(CC(=O)NN=C2CCN(C)CC2)S(=O)(=O)c2ccccc2)c1,-4,1,51*,-3,-2,-1,-1,5
CC(=O)c1ccc(NC(=S)NC(=O)/C=C/c2ccco2)cc1,-10,30,-3,7,11,-1,nt,nt
COc1cc(C(=O)N2C(=O)CCC2=O)cc(OC)c1OC,3,3,57*,-2,0,0,5,-1
COc1ccc(OC)c(S(=O)(=O)Nc2cccc3ccc(O)cc23)c1,2,nt,6,-5,-4,1,nt,nt
C=C(C)C(=O)Nc1cccc(C2=NOC3(C2)C[C@@H](C(N)=O)N(C(=O)c2ccc(Cl)cc2)C3)c1 (stereo partly drawn),-200,nt,100*,nt,nt,28,90*,4
CC(=O)N1CCC2(CC1)CC(=O)c1cc(Cl)ccc1O2,5,nt,-1,3,2,0,nt,nt
